# Experimental data as given in article PMC10262665 (Science (New York, N.Y.), 2023).
# Assays:
# [1] = molecular target: GAPDH (Homo sapiens, UniProt P04406); test: MIDAS protein-metabolite interaction screen; assay type: binding; details: significant PMI Q < 0.01
# [2] = molecular target: PGAM1 (Homo sapiens, UniProt P18669); test: MIDAS protein-metabolite interaction screen; assay type: binding; details: significant PMI Q < 0.01
# Procedure, shortened: (§1)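 Purified protein is separated from a defined metabolite library by a semipermeable dialysis membrane that passes metabolites but not protein, then incubated to relative equilibrium. Protein is denatured and removed. Metabolites in both chambers are quantified by flow injection analysis–MS, with methods optimized for each pool. The between-chamber fold change is normalized and corrected for nonspecific interactions.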
# [3] = molecular target: T1, PGAM2 (Homo sapiens, UniProt P15259); test: MIDAS protein-metabolite interaction screen; assay type: binding; details: significant PMI Q < 0.01
# T1 sequence (P15259 1-253): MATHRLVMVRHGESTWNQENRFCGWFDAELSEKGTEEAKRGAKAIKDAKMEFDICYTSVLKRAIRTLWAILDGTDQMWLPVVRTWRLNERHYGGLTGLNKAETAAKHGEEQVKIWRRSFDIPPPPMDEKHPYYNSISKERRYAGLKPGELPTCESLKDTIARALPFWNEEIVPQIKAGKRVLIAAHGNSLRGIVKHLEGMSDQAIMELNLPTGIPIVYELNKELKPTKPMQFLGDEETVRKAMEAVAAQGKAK
# Procedure, shortened: as §1
# [4] = molecular target: LDHB (Homo sapiens, UniProt P07195); test: MIDAS protein-metabolite interaction screen; assay type: binding; details: significant PMI Q < 0.01
# Procedure, shortened: as §1
# [5] = molecular target: T2, LDHA (Homo sapiens, UniProt P00338); test: MIDAS protein-metabolite interaction screen; assay type: binding; details: significant PMI Q < 0.01
# Procedure, shortened: as §1
# [6] = molecular target: ENO2 (Homo sapiens, UniProt P09104); test: Differential scanning fluorimetry; assay type: binding; details: DSF, ENO2
# [7] = molecular target: ENO1 (Homo sapiens, UniProt P06733); test: Differential scanning fluorimetry; assay type: binding; details: DSF, ENO1
# [8] = molecular target: T3, Sestrin2 (Homo sapiens, UniProt P58004); test: MIDAS protein-metabolite interaction screen; assay type: binding; details: significant PMI Q < 0.01
# T3 sequence (P58004 1-480): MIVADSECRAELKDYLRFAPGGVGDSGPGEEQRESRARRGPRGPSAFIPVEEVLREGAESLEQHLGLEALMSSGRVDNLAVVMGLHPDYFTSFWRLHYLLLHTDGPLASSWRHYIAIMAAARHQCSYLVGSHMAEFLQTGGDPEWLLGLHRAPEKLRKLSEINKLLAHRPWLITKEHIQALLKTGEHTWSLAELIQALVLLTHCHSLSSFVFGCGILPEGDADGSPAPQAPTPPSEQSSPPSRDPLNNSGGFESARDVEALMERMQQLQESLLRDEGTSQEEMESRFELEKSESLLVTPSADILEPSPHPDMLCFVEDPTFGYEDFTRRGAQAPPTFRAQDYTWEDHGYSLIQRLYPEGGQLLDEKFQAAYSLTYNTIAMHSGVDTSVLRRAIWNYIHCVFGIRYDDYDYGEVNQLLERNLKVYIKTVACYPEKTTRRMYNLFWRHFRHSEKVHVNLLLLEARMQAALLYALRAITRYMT
# Procedure, shortened: as §1
# [9] = system: H9c2 rat cardiomyoblasts; test: 13C-glucose metabolic tracing into lactate; assay type: cell-based; details: for labeling of lactate from 13C-glucose: BSA-conjugated palmitate vs BSA
# [10] = system: H9c2 rat cardiomyoblasts; test: 13C-lactate metabolic tracing into pyruvate; assay type: cell-based
# [11] = molecular target: T4, CASTOR1 (Homo sapiens, UniProt Q8WTX7); test: MIDAS; assay type: binding; details: significant PMI Q < 0.01
# T4 sequence (Q8WTX7 1-329): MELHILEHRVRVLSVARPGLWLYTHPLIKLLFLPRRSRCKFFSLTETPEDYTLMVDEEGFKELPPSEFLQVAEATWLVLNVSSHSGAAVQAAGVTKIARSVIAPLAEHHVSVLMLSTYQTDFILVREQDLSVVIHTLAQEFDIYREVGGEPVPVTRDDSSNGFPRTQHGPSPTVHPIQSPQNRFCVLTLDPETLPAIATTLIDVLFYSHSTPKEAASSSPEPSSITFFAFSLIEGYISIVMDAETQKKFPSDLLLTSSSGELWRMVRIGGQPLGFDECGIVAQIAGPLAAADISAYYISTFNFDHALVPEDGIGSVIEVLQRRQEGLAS
# Procedure, shortened: as §1
# [12] = molecular target: T2, LDHA; test: LDH enzyme activity assay; assay type: biochemical; details: for inhibition of LDHA enzyme activity: in vitro; for IC50: LDHA enzyme activity, acyl-CoAs
# Procedure, shortened: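 LDH isoform activity measured in vitro with test metabolites (adenosine nucleotides, CoA and acyl-CoAs) over a concentration range. IC50 is derived from the inhibition curves. Mode of inhibition is assessed against NAD and lactate.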
# [13] = dimethylated fatty acid analogs
# Chain of PGAM1 (P18669 whole entry): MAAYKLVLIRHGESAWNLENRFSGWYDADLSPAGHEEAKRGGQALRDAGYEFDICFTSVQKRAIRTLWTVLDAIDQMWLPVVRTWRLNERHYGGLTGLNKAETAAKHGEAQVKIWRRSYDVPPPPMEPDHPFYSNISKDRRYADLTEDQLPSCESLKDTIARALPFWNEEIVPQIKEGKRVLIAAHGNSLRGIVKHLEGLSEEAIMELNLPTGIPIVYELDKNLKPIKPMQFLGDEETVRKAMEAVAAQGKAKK
# Chain of LDHB (P07195 whole entry): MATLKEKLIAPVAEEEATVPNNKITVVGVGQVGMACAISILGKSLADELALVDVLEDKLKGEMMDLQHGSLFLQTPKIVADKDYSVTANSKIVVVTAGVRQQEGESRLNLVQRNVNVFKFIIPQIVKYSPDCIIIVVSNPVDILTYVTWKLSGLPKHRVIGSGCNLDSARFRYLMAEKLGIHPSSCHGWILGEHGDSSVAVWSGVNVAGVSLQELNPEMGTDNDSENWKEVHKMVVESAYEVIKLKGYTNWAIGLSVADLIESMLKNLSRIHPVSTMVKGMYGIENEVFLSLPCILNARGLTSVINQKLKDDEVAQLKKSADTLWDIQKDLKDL
# Chain of GAPDH (P04406 whole entry): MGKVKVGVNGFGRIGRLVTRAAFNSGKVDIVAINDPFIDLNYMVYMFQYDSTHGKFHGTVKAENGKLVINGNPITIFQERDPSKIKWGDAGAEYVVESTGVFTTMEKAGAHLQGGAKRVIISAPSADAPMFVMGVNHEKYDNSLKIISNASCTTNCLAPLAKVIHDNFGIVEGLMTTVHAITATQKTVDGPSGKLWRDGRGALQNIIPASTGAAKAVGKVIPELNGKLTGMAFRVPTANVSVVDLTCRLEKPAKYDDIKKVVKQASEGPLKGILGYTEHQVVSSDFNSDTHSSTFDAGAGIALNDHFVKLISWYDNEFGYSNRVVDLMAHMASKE
# Chain of ENO2 (P09104 whole entry): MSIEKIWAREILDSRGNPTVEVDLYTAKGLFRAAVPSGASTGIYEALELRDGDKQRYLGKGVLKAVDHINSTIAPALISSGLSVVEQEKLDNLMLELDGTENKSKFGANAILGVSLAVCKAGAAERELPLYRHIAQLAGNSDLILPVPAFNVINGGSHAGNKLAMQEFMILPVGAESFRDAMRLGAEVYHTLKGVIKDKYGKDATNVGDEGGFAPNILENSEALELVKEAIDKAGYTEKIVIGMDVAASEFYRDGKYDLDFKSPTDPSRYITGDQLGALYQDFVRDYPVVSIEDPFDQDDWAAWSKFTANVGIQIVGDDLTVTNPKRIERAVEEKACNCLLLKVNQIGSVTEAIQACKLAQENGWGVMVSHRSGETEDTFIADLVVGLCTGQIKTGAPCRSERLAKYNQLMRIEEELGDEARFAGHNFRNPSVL
# Chain of ENO1 (P06733 whole entry): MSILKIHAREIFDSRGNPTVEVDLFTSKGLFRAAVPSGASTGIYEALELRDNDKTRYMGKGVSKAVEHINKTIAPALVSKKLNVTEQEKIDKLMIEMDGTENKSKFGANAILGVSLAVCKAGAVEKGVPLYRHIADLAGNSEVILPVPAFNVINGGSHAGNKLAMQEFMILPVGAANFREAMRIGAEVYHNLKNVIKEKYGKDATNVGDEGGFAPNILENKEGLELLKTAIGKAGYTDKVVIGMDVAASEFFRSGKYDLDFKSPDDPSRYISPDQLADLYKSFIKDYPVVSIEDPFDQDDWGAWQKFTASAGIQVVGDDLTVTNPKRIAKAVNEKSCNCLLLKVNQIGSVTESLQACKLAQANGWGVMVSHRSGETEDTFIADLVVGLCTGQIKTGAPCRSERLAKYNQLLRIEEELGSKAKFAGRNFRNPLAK
compound,measurement,setting,value
"O=P(O)(O)O[C@@H]1[C@H](O)[C@H](O)[C@@H](OP(=O)(O)O)[C@H](OP(=O)(O)O)[C@H]1O [inositol-1,4,5-trisphosphate]",MIDAS protein-metabolite interaction,[1],interacted
same,MIDAS protein-metabolite interaction,[2],interacted
"O=C(O)[C@H](O)COP(=O)(O)O [3PG, 3-phosphoglycerate]",MIDAS protein-metabolite interaction,[3],interacted
same,MIDAS protein-metabolite interaction,[2],interacted
"CCCCCC(=O)OCC(COP(=O)(O)OC1C(O)C(O)C(OP(=O)(O)O)C(OP(=O)(O)O)C1O)OC(=O)CCCCC (centres unmarked) [PIP2, phosphatidylinositol-4,5-bisphosphate C-6]",MIDAS protein-metabolite interaction,[3],interacted
"NC(=O)c1ccc[n+]([C@@H]2O[C@H](COP(=O)([O-])OP(=O)(O)OC[C@H]3O[C@@H](n4cnc5c(N)ncnc54)[C@H](O)[C@@H]3O)[C@@H](O)[C@H]2O)c1 [NAD, nicotinamide adenine dinucleotide]",MIDAS protein-metabolite interaction,[4],interactions
same,MIDAS protein-metabolite interaction,[1],interacted
same,MIDAS protein-metabolite interaction,[5],interactions
"O=C(O)[C@@H](CO)OP(=O)(O)O [2PG, 2-phosphoglycerate]",Kd,[6]; read-out: apparent dissociation constant (KD app),289 µM
same,Kd,[7]; read-out: apparent dissociation constant (Kd app),298 µM
N[C@@H](Cc1ccc(OP(=O)(O)O)cc1)C(=O)O [phosphotyrosine],thermal stabilization of protein upon ligand binding,[6],not
same,thermal stabilization of protein upon ligand binding,[7],not
CC[C@H](C)[C@H](N)C(=O)O [isoleucine],MIDAS protein-metabolite interaction,[8],most enriched interactors
"O=C(O)C(COP(=O)(O)O)OP(=O)(O)O (centres unmarked) [2,3-BPG, 2,3-bisphosphoglycerate]",MIDAS protein-metabolite interaction,[1],interacted
same,MIDAS protein-metabolite interaction,[3],interacted
same,MIDAS protein-metabolite interaction,[2],interacted
NC(=O)c1ccc[n+]([C@@H]2O[C@H](COP(=O)([O-])O)[C@@H](O)[C@H]2O)c1 [nicotinamide mononucleotide],MIDAS protein-metabolite interaction,[4],interactions
same,MIDAS protein-metabolite interaction,[5],interactions
CN(CC(=O)O)C(=N)NP(=O)(O)O [creatine-phosphate],MIDAS protein-metabolite interaction,[1],interacted
"CCCCCCCCCCCCCCCCC(C)(C)C(=O)O [DiMeSte, 2,2-dimethyl-stearate, reference compound]",13C-glucose tracing,[9]; [13],inhibited
same,13C-lactate tracing,[10]; [13],inhibited
"CCCCCC(=O)OCC(COP(=O)(O)OC1C(O)C(OP(=O)(O)O)C(OP(=O)(O)O)C(OP(=O)(O)O)C1O)OC(=O)CCCCC (centres unmarked) [PIP3, phosphatidylinositol-3,4,5-trisphosphate C-6]",MIDAS protein-metabolite interaction,[3],interacted
N=C(N)NCCC[C@H](N)C(=O)O [arginine],MIDAS protein-metabolite interaction,[11],most enriched interactors
O=C(O)CC(=O)C(=O)O [oxaloacetate],MIDAS protein-metabolite interaction,[4],interactions
same,MIDAS protein-metabolite interaction,[5],interactions
"CC(C)(COP(=O)(O)OP(=O)(O)OC[C@H]1O[C@@H](n2cnc3c(N)ncnc32)[C@H](O)[C@@H]1OP(=O)(O)O)[C@@H](O)C(=O)NCCC(=O)NCCS [CoA, coenzyme A]",inhibition of LDHA enzyme activity,[12],Neither
"C=C(OP(=O)(O)O)C(=O)O [PEP, phosphoenolpyruvate]",MIDAS protein-metabolite interaction,[3],interacted
same,MIDAS protein-metabolite interaction,[2],interacted
"CCCCCCCC/C=C\CCCCCCCC(=O)SCCNC(=O)CCNC(=O)[C@H](O)C(C)(C)COP(=O)(O)OP(=O)(O)OC[C@H]1O[C@@H](n2cnc3c(N)ncnc32)[C@H](O)[C@@H]1OP(=O)(O)O [C18:1-CoA, oleoyl-CoA]",IC50,[12],~1 µM
Cc1cc2nc3c(=O)[nH]c(=O)nc-3n(C[C@H](O)[C@H](O)[C@H](O)COP(=O)(O)OP(=O)(O)OC[C@H]3O[C@@H](n4cnc5c(N)ncnc54)[C@H](O)[C@@H]3O)c2cc1C [flavin adenine dinucleotide],MIDAS protein-metabolite interaction,[4],interactions
same,MIDAS protein-metabolite interaction,[5],interactions
CC(C)(CO[P@@](=O)(O)O[P@@](=O)(O)OC[C@H]1O[C@@H](n2cnc3c(N)ncnc32)[C@H](O)[C@@H]1OP(=O)(O)O)[C@@H](O)C(=O)NCCC(=O)NCCSC(=O)CC(=O)O [malonyl-coenzyme A],MIDAS protein-metabolite interaction,[1],interacted
N[C@@H](CO)C(=O)O [serine],thermal stabilization of protein upon ligand binding,[6],not
same,thermal stabilization of protein upon ligand binding,[7],not
CC(C)C[C@H](N)C(=O)O [leucine],MIDAS protein-metabolite interaction,[8],most enriched interactors
"CCCCCCCCCCCC(=O)SCCNC(=O)CCNC(=O)[C@H](O)C(C)(C)COP(=O)(O)OP(=O)(O)OC[C@H]1O[C@@H](n2cnc3c(N)ncnc32)[C@H](O)[C@@H]1OP(=O)(O)O [C12:0-CoA, lauroyl-CoA]",IC50,[12],> 100 µM
"CCC/C=C/C/C=C/C=C/C=N/NN=O [triacsin C, reference compound]",effect on palmitate-mediated inhibition of lactate labeling,[9]; 13C-glucose tracing in presence of palmitate,prevented
same,effect on palmitate-mediated inhibition of pyruvate labeling,[10]; 13C-lactate tracing in presence of palmitate,prevented
"CCCCCCCCCCCCCCC(C)(C)C(=O)SCCNC(=O)CCNC(=O)C(O)C(C)(C)COP(=O)(O)OP(=O)(O)OCC1OC(n2cnc3c(N)ncnc32)C(O)C1OP(=O)(O)O (centres unmarked) [DiMePal-CoA, reference compound]",inhibition of LDHA enzyme activity,[12],inhibited
"CCCCCCCCCCCCCCCC(=O)O [Palmitate, palmitate]",labeling of lactate from 13C-glucose,[9]; Ldhb−/− H9c2 cells,decreased
same,labeling of lactate from 13C-glucose,[9]; WT H9c2 cells,decreased
same,pyruvate labeling from 13C-lactate,[10]; Ldha−/− H9c2 cells,unaffected
same,pyruvate labeling from 13C-lactate,[10]; Ldha−/−Ldhb−/− H9c2 cells,unaffected
same,generation of m+3 pyruvate from 13C-lactate,[10]; Ldhb−/− H9c2 cells,blunted
same,generation of m+3 pyruvate from 13C-lactate,[10]; WT H9c2 cells,blunted
CSCC[C@H](N)C(=O)O [methionine],MIDAS protein-metabolite interaction,[8],most enriched interactors
phosphate,thermal stabilization of protein upon ligand binding,[6],not
same,thermal stabilization of protein upon ligand binding,[7],not
NCCCCCN [cadaverine],MIDAS protein-metabolite interaction,[11],bind
same,MIDAS protein-metabolite interaction,[8],bind
NC(=O)C1=CN([C@@H]2O[C@H](COP(=O)(O)OP(=O)(O)OC[C@H]3O[C@@H](n4cnc5c(N)ncnc54)[C@H](O)[C@@H]3O)[C@@H](O)[C@H]2O)C=CC1 [NADH],MIDAS protein-metabolite interaction,[4],interactions
same,MIDAS protein-metabolite interaction,[5],interactions
"CC(O)(CC(=O)O)CC(=O)SCCNC(=O)CCNC(=O)[C@H](O)C(C)(C)COP(=O)(O)OP(=O)(O)OC[C@H]1O[C@@H](n2cnc3c(N)ncnc32)[C@H](O)[C@@H]1OP(=O)(O)O (some centres unmarked) [HMG-CoA, 3-hydroxy-3-methylglutaryl-CoA]",MIDAS protein-metabolite interaction,[1],interacted
NCCCCN=C(N)N [agmatine],MIDAS protein-metabolite interaction,[11],bind
same,MIDAS protein-metabolite interaction,[8],bind
"CCCCCCCCCCCCCCCCCCCC(=O)SCCNC(=O)CCNC(=O)[C@H](O)C(C)(C)COP(=O)(O)OP(=O)(O)OC[C@H]1O[C@@H](n2cnc3c(N)ncnc32)[C@H](O)[C@@H]1OP(=O)(O)O [C20:0-CoA, arachidoyl-CoA]",IC50,[12],~1 µM
"NCCCN [1,3-diaminopropane]",MIDAS protein-metabolite interaction,[11],bind
same,MIDAS protein-metabolite interaction,[8],bind
"Nc1ncnc2c1ncn2[C@@H]1O[C@@H]2COP(=O)(O)O[C@H]2[C@H]1O [cAMP, cyclic adenosine monophosphate]",MIDAS protein-metabolite interaction,[1],interacted
